Data: ChEMBL document CHEMBL1124725, “Inhibition of steroid 5 alpha-reductase by unsaturated 3-carboxysteroids” (J Med Chem, 1990)

Key:
[1] = molecular target: T1, 3-oxo-5-alpha-steroid 4-dehydrogenase 2 (Homo sapiens, UniProt P31213); experiment: In vitro inhibition of Steroid 5-alpha-reductase in human prostatic tissue.; conditions: read-out: Ki app
T1 sequence (P31213 whole entry): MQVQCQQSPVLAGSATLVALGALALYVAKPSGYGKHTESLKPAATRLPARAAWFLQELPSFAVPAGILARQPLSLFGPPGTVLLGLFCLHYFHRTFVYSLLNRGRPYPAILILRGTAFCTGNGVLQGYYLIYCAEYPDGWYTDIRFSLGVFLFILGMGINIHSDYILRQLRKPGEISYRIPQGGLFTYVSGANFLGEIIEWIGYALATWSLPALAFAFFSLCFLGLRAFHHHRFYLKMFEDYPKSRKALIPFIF
In short: (§1)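 Microsomes from surgically derived benign hyperplastic human prostate. Incubation was in 50 mM sodium citrate, pH 5.0, with 400 μM NADPH at 37 °C for 20–30 min, with ≤20% of T consumed. The reaction was quenched with ethyl acetate, and the read-out was total 5α-reduced products (DHT + ADIOL). Ki,app came from Dixon plots, or IC50 if nonlinear; ranges span microsome preparations.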

[2] = molecular target: T2, Steroid 5-alpha-reductase (Rattus norvegicus, UniProt P24008+P31214); experiment: In vitro inhibition of Steroid 5-alpha-reductase in rat ventral prostates.; type: tissue-based, Prostate gland
T2 sequence (P24008 whole entry): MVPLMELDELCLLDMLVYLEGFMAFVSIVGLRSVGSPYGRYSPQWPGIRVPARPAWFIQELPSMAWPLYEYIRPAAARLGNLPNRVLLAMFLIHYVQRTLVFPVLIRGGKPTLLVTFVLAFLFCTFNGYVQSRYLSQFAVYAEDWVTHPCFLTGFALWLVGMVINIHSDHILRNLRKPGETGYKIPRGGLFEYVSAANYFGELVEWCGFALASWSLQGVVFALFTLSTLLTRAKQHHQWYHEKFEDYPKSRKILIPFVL
T2 sequence (P31214 whole entry): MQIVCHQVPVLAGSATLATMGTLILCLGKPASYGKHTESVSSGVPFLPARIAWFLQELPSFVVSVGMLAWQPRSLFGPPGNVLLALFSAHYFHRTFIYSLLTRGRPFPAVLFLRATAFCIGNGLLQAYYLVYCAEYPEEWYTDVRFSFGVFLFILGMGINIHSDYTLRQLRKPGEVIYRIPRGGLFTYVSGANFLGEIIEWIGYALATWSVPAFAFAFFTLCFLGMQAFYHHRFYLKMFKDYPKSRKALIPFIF
In short: (§2)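 Rat ventral prostate microsomes were incubated with [14C]T (1.2 μM) and test compound (0–10 μM), both dried from ethanol. Buffer was 20 mM sodium phosphate, pH 6.6, with 400 μM NADPH, at 37 °C for 20–30 min, keeping T consumption ≤20%. After ethyl acetate quench, DHT plus […] formation was measured. Apparent Ki came from Dixon analysis, or IC50 for hyperbolic inhibition; ranges reflect different enzyme preparations.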

[3] = molecular target: T1, 3-oxo-5-alpha-steroid 4-dehydrogenase 2; experiment: In vitro inhibitory activity against Steroid 5-alpha-reductase was determined in human prostatic tissue expressed as apparent inhibition constant; Range is 7-12; conditions: read-out: Ki app
In short: as §1, with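 “prostate. [14C]T (1.2 μM) and inhibitor (0–10 μM) were dried down from ethanol.” for “prostate.”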

[4] = molecular target: T2, Steroid 5-alpha-reductase; experiment: In vitro inhibitory activity against Steroid 5-alpha-reductase was determined in rat ventral prostates expressed as apparent inhibition constant; Range is 35-50; type: tissue-based, Prostate gland; in short: as §2
[5] = molecular target: T1, 3-oxo-5-alpha-steroid 4-dehydrogenase 2; experiment: In vitro inhibitory activity against Steroid 5-alpha-reductase was determined in human prostatic tissue expressed as apparent inhibition constant; Range is 7-18; conditions: read-out: Ki app
[6] = molecular target: T1, 3-oxo-5-alpha-steroid 4-dehydrogenase 2; experiment: In vitro inhibitory activity against Steroid 5-alpha-reductase was determined in human prostatic tissue expressed as apparent inhibition constant; Range is 700-900
[7] = molecular target: T2, Steroid 5-alpha-reductase; experiment: In vitro inhibitory activity against 5-alpha reductase was determined in rat ventral prostates expressed as apparent inhibition constant; type: tissue-based, Prostate gland; in short: as §2
[8] = molecular target: T1, 3-oxo-5-alpha-steroid 4-dehydrogenase 2; experiment: In vitro inhibitory activity against 5-alpha reductase was determined in human prostatic tissue expressed as apparent inhibition constant; conditions: read-out: Ki app
In short: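 Microsomes from surgically obtained benign hyperplastic human prostate; 50 mM sodium citrate, pH 5.0, 37 °C, 20–30 min. Substrate [14C]testosterone 1.2 μM, NADPH 400 μM final, inhibitor 0–10 μM. Read-out is conversion to total 5α-reduced metabolites (DHT plus 5α-androstanediol), keeping T consumption ≤20%. Ki,app from Dixon analysis for linear inhibitors; ranges given across microsome preparations.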

[9] = molecular target: T2, Steroid 5-alpha-reductase; experiment: In vitro inhibitory activity against Steroid 5-alpha-reductase was determined in rat ventral prostates expressed as apparent inhibition constant; Range is 20-30; type: tissue-based, Prostate gland; in short: as §2

`CC(C)N(C(=O)[C@H]1CCC2C3CCC4=C[C@@H](C(=O)O)CC[C@]4(C)C3CC[C@@]21C)C(C)C` (stereo partly drawn) was tested, and the Ki [1] was 200 nM and the Ki app [2] was 2000 nM.
For `CC(C)N(C(=O)[C@H]1CCC2C3CCC4=C[C@H](C(=O)O)CC[C@]4(C)C3CC[C@@]21C)C(C)C` (stereo partly drawn), the Ki [1] was 570 nM and the Ki app [2] was greater than 10000 nM.
Work on `C[C@]12CCC(C(=O)O)=CC1=CCC1C2CC[C@@]2(C)C1CC[C@@H]2C#N` (stereo partly drawn) yielded a Ki [1] of 790 nM and a Ki app [2] of 140 nM.
`CC(C)N(C(=O)[C@H]1CCC2C3CC[C@H]4C=C(C(=O)O)C=C[C@]4(C)C3CC[C@@]21C)C(C)C` (stereo partly drawn) was tested, and the Ki [1] was 62 nM and the Ki app [2] was 65 nM.
`CC(C)N(C(=O)[C@H]1CCC2C3CCC4=CC(C(=O)O)=CC[C@]4(C)C3CC[C@@]21C)C(C)C` (stereo partly drawn) was tested, and the Ki [1] was 52 nM and the Ki app [2] was 120 nM.
Compound `CC(C)N(C(=O)[C@H]1CCC2C3CCC4=C[C@@](O)(C(=O)O)CC[C@]4(C)C3CC[C@@]21C)C(C)C` (stereo partly drawn) has a Ki [1] of 320 nM and a Ki app [2] greater than 10000 nM.
With `CC(C)N(C(=O)[C@H]1CCC2C3CC(F)=C4C=C(C(=O)O)CC[C@]4(C)C3CC[C@@]21C)C(C)C` (stereo partly drawn) the Ki [1] was 32 nM and the Ki app [2] was 33 nM.
With `CC(C)N(C(=O)[C@H]1CCC2C3CC[C@H]4CC(C(=O)O)=CC[C@]4(C)C3CC[C@@]21C)C(C)C` (stereo partly drawn) the Ki [1] was 85 nM and the Ki app [2] was 110 nM.
`CC(CO)[C@@H]1CCC2C3CCC4C=C(C(=O)O)CC[C@]4(C)C3CC[C@@]21C` (stereo partly drawn) showed a Ki [1] of 5000 nM and a Ki app [2] of 155 nM.
In the case of `CC(C)N(C(=O)[C@H]1CCC2C3CCC4=C[C@](O)(C(=O)O)CC[C@]4(C)C3CC[C@@]21C)C(C)C` (stereo partly drawn), the Ki [1] is reported as 220 nM and the Ki app [2] is reported as greater than 10000 nM.
`CC(C)(C)NC(=O)[C@H]1CC[C@H]2[C@@H]3CC[C@H]4C=C(C(=O)O)CC[C@]4(C)[C@H]3CC[C@]12C` was tested, and the Ki [1] was 110 nM and the Ki app [2] was 11 nM.
`CC(C)N(C(=O)[C@H]1CC[C@H]2[C@@H]3CC[C@H]4C(F)=C(C(=O)O)CC[C@]4(C)[C@H]3CC[C@]12C)C(C)C` gave a Ki app [2] of 35 nM.
`CC(C)N(C(=O)[C@H]1CCC2C3C=CC4=CC(C(=O)O)=CC[C@]4(C)C3CC[C@@]21C)C(C)C` (stereo partly drawn) showed a Ki [3] of 7 nM and a Ki app [2] of 300 nM.
For `CC(C)N(C(=O)[C@H]1CCC2C3CC=C4C=C(C(=O)O)CC[C@]4(C)C3CC[C@@]21C)C(C)C` (stereo partly drawn), the Ki app [4] was 35 nM and the Ki [5] was 7 nM.
`CC(C)N(C(=O)[C@H]1CC[C@H]2[C@@H]3CC[C@H]4CC(C(=O)O)CC[C@]4(C)[C@H]3CC[C@]12C)C(C)C` (stereo partly drawn) gave a Ki [1] of 2200 nM and a Ki app [2] of 340 nM.
For `CC(C)N(C(=O)[C@H]1CCC2C3CCC4=C(CCC(C(=O)O)=C4)C3CC[C@@]21C)C(C)C` (stereo partly drawn), the Ki app [2] was 290 nM.
Work on `CC(C)N(C(=O)[C@H]1CCC2C3CC=C4C=C(C(=O)O)CC[C@@H]4C3CC[C@@]21C)C(C)C` (stereo partly drawn) yielded a Ki app [2] of 140 nM.
`CC1=C2C=C(C(=O)O)CC[C@]2(C)C2CC[C@@]3(C)C(CC[C@@H]3C(=O)N(C(C)C)C(C)C)C2C1` (stereo partly drawn) was tested, and the Ki app [2] was 200 nM.
With `CC1=C(C(=O)O)CC[C@@]2(C)C1=CCC1C2CC[C@@]2(C)C1CC[C@@H]2C(=O)N(C(C)C)C(C)C` (stereo partly drawn) the Ki [1] was 35 nM and the Ki app [2] was 70 nM.
Compound `CC(C)N(C(=O)[C@H]1CCC2C3CC=C4C=C(C(=O)O)CC[C@]4(C)C3C=C[C@@]21C)C(C)C` (stereo partly drawn) has a Ki [1] of 7 nM and a Ki app [2] of 47 nM.
Compound `CC(C)N(C(=O)[C@H]1CCC2C3CC=C4C=C(C(=O)O)C=C[C@]4(C)C3CC[C@@]21C)C(C)C` (stereo partly drawn) has a Ki [1] of 60 nM and a Ki app [2] of 600 nM.
In the case of `CC(C)N(C(=O)[C@H]1CCC2C3CC(C(F)(F)F)=C4C=C(C(=O)O)CC[C@]4(C)C3CC[C@@]21C)C(C)C` (stereo partly drawn), the Ki app [2] is reported as 1000 nM and the IC50 [6] is reported as 700 nM.
`CC(C)N(C(=O)[C@H]1CCC2C3CC[C@H]4C=C(C(=O)O)CC[C@]4(C)C3CC[C@@]21C)C(C)C` (stereo partly drawn) gave a Ki app [7] of 70 nM and a Ki [8] of 30 nM.
In the case of `CC(C)(C)NC(=O)[C@H]1CC[C@H]2[C@@H]3CC=C4C=C(C(=O)O)CC[C@]4(C)[C@H]3CC[C@]12C` [EPRISTERIDE], the Ki app [9] is reported as 20 nM.
